Experiments:
[1] = test system: MS2 coat protein; test: apparent Kd, MS2 coat protein; higher = weaker binding; RNA-MaP array; theophylline 2 mM where present
In short: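 Green signal was scaled to red-channel RNA signal and control-cluster median Fmax, and the apparent Kd was taken as the median of filtered per-cluster binding-curve fits. The binding series used SNAP-549-labelled MS2 coat protein from 0.7 or 1.5 nM, doubling to 3 µM, on designs transcribed by stalled E. coli RNA polymerase on Illumina sequencing-chip clusters. Each series ran without and then with constant ligand in 100 mM Tris-HCl pH 7.5, 80 mM KCl, 4 mM MgCl2, BSA, DTT, yeast tRNA and Tween-20.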

[2] = test system: MS2 coat protein; test: apparent Kd, MS2 coat protein; higher = weaker binding; RNA-MaP array
In short: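 Sequenced DNA templates on an Illumina sequencing chip were transcribed into the designed RNAs. These were incubated at room temperature in Tris-HCl pH 7.5 buffer containing KCl, MgCl2, BSA, DTT, tRNA and Tween20 with fluorescently labeled MS2 coat protein at 1.5 nM to 3 μM, with or without input ligand. Apparent Kd is the median of binding-curve fits per cluster, and designs with fewer than 10 clusters measured were excluded.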

[3] = designed as: ON switch for theophylline, no ligand
[4] = ligand present: theophylline, designed as: ON switch for theophylline
[5] = designed as: OFF switch for theophylline, no ligand
[6] = ligand present: theophylline, designed as: OFF switch for theophylline
[7] = designed as: OFF switch for flavin mononucleotide, no ligand
[8] = ligand present: flavin mononucleotide, designed as: OFF switch for flavin mononucleotide
[9] = designed as: ON switch for flavin mononucleotide, no ligand
[10] = ligand present: flavin mononucleotide, designed as: ON switch for flavin mononucleotide
[11] = designed as: ON switch for tryptophan, no ligand
[12] = ligand present: tryptophan, designed as: ON switch for tryptophan

“ACAUGAGGAUCACCCAUGUCUGCCACUGAUACCAGCGGAAGCCAACGCCCUUGGCAGCAGAACAUGAGGAUCACCCAUGUAGGCA” was tested, and the “apparent Kd” value [1, 3] was 308 nM and the “apparent Kd” value [1, 4] was 169 nM.
In the case of “UGACAUUGCUCAGAUACCAGACAUGAGGAUCACCCAUGUGCCAAAUAAACGUACAUAAAUGUCCCUUGGCAGCUGAGCAAUGUCU”, the “apparent Kd” value [1, 5] is reported as 57.5 nM and the “apparent Kd” value [1, 6] is reported as 890 nM.
“ACAUCCAGGUUAAUCGUGGGCAUACUCGAUACCAGUAUUUUAAUCUACCCUUGGCAGCGACAUGAGGAUCACCCAUGUGCGAUGA” was tested, and the “apparent Kd” value [1, 5] was 12.4 nM and the “apparent Kd” value [1, 6] was 19.3 nM.
In the case of “AGCAGUACAACAGAUACCAGACUUUUAAUGCCUCUAAUUACAUGAGGAUCACCCAUGUUUGUCCCUUGGCAGCUGUUGUACUGCA”, the “apparent Kd” value [1, 5] is reported as 136 nM and the “apparent Kd” value [1, 6] is reported as 211 nM.
With “GGAAUAACGAUUGAUACCAGCAUGUUAACAUGAGGAUCACCCAUGUUAAGGAUAACAUAAUGCCCUUGGCAGCAACGGAAACCCG” the “apparent Kd” value [1, 3] was 21.3 nM and the “apparent Kd” value [1, 4] was 12.9 nM.
“AAGGGAGAAUCAGAUACCAGAGUAAGAUGGCAUGAUAAUUACAUGAGGAUCACCCAUGUACUCCCUUGGCAGCUGACAAUAUAUU” was tested, and the “apparent Kd” value [1, 5] was 10.2 nM and the “apparent Kd” value [1, 6] was 12.2 nM.
“GAUGAACUAUAUGAUACCAGACAACAUGAGGAUCACCCAUGUGAAUGUCGUCCUCUGCCUGUCCCUUGGCAGCGUAUAGUUUAUC” was tested, and the “apparent Kd” value [1, 5] was 29.6 nM and the “apparent Kd” value [1, 6] was 177 nM.
For “UAUAACAUGAGGAUCACCCAUGUAAGUGAUACCAGAUAAAUAAUAGUCCCUUGGCAGCAUAUUGGGAAAAUGUAUAAUAUAUAUU”, the “apparent Kd” value [1, 3] was 57.8 nM and the “apparent Kd” value [1, 4] was 57.4 nM.
For “UCAUAUUAGAUAGAUGUAAGGUAUCAUGAUACCAGUAGAUAAUUAUACCCUUGGCAGCAUAACAUGAGGAUCACCCAUGUACAUG”, the “apparent Kd” value [1, 5] was 21.3 nM and the “apparent Kd” value [1, 6] was 20.9 nM.
With “UUUACAUGAGGAUCACCCAUGUUCCAUGAUACCAGACAUGAAAAUGUCCCUUGGCAGCAUGAAUGAUUCAUAGGAUAAUUAUGGG” the “apparent Kd” value [1, 3] was 98.7 nM and the “apparent Kd” value [1, 4] was 52.9 nM.
For “ACAUCCAGAUUAAUCGUGGGCAUACUCGAUACCAGUAUUUUAACCUACCCUUGGCAGCGACAUGAGGAUCACCCAUGUGAGAUGA”, the “apparent Kd” value [1, 5] was 22.8 nM and the “apparent Kd” value [1, 6] was 30 nM.
In the case of “AUAAGUAAUGUUUCGUGUAUUAUUACAGAUACCAGACUAUACGUUGUCCCUUGGCAGCUGGAUUACAUGAGGAUCACCCAUGUUG”, the “apparent Kd” value [1, 5] is reported as 15.8 nM and the “apparent Kd” value [1, 6] is reported as 27.5 nM.
“ACAUGAGCAUCAGCCUUGUAGGAACUAGAUACCAGCCCAACAUGAGGCCCUUGGCAGCUGACAACAUGAGGAUCACCCAUGUCAC” was tested, and the “apparent Kd” value [1, 5] was 36.2 nM and the “apparent Kd” value [1, 6] was 34.1 nM.
“GGUAGCAGGACUGAUACCAGUCCAGCGAAUCAUACGACGCAACAUGAGGAUCACCCAUGUGACCCUUGGCAGCAGACUGCUACCG” was tested, and the “apparent Kd” value [1, 3] was 24.7 nM and the “apparent Kd” value [1, 4] was 14.5 nM.
With “AGUAAUCUAAGAGAUACCAGACGGUAUAUAACAUGAGGAUCACCCAUGUUUUGGGUGUACGUCCCUUGGCAGCUCAAAAUGAUAA” the “apparent Kd” value [1, 3] was 230 nM and the “apparent Kd” value [1, 4] was 115 nM.
With “AGAACAAAACUAAAUAAACAACUGGGUGAUACCAGCACAUGUGCGUGCCCUUGGCAGCAUCCGGCCACAUGAGGAUCACCCAUGU” the “apparent Kd” value [1, 3] was 74 nM and the “apparent Kd” value [1, 4] was 155 nM.
“GUGGAGACACGAGAUACCAGUCUCUAUAACAUGAGGAUCACCCAUGUAAUGCUCCUCAGGGACCCUUGGCAGCUCAGUAUGAUGA” was tested, and the “apparent Kd” value [1, 5] was 32.9 nM and the “apparent Kd” value [1, 6] was 134 nM.
In the case of “AUUAUCAUGGUCAUUUAUAUUUCGUCAGAUACCAGACUAGAUAUAGUCCCUUGGCAGCUGUUACAUGAGGAUCACCCAUGUUAUU”, the “apparent Kd” value [1, 5] is reported as 124 nM and the “apparent Kd” value [1, 6] is reported as 46.6 nM.
For “AUGCAGGGCAACAGCCACUGUCACGGUGAUACCAGUACCCGUGCGUACCCUUGGCAGCAUCGUGGUACAUGAGGAUCACCCAUGU”, the “apparent Kd” value [1, 3] was 271 nM and the “apparent Kd” value [1, 4] was 180 nM.
For “ACACAUGAGGAUCACCCAUGUUCAAUAGAUACCAGUGAUACGGUGCACCCUUGGCAGCUGUUGCUGAGUGAUGGUUCCCUCGGAA”, the “apparent Kd” value [1, 3] was 55.2 nM and the “apparent Kd” value [1, 4] was 77.7 nM.
With “UCCUCCUCCGCAAGGAGGAGGAGUUGCGAUACCAGCACGGCAACGUGCCCUUGGCAGCGCACAUGAGGAUCACCCAUGUCAUGUU” the “apparent Kd” value [1, 5] was 19.4 nM and the “apparent Kd” value [1, 6] was 24.3 nM.
“AGUGUAUCCAUCGAUACCAGCCACCACCGAUAGACCACAUGAGGAUCACCCAUGUUGGGUGGCCCUUGGCAGCGGUGGCUGUGUA” was tested, and the “apparent Kd” value [1, 3] was 287 nM and the “apparent Kd” value [1, 4] was 1190 nM.
In the case of “CAACAAGUAACUGAUACCAGUGUACUGACAUGAGGAUCACCCAUGUUGGGUUUUGUUGUACACCCUUGGCAGCAGAAUCUUGUUG”, the “apparent Kd” value [1, 5] is reported as 60.7 nM and the “apparent Kd” value [1, 6] is reported as 82.5 nM.
In the case of “AGUUCACAGGUGAGGAUAUCGGAGCACACAGACAGCGAGAAGGCACAUGAGGAUCACCCAUGUGGUCAGAAAAC”, the “apparent Kd” value [2, 7] is reported as 8.73 nM and the “apparent Kd” value [2, 8] is reported as 10.8 nM.
“GCAGAUACCAUGAGUCGACAUGAGGAUCACCCAUGUACUCCCAGAAGGAUGUACUUUGUUCAAGCAUAGGAUAUGGGCCGAACC” was tested, and the “apparent Kd” value [2, 9] was 114 nM and the “apparent Kd” value [2, 10] was 56 nM.
In the case of “CGAAGACAUGAGGAUCACCCAUGUAAGGAUAUUCAAAGAGCGCACCUGAAUGCCCUAUGAAGAAGGUACCGGGC”, the “apparent Kd” value [2, 7] is reported as 69.9 nM and the “apparent Kd” value [2, 8] is reported as 52.1 nM.
“CUUGUGUGAGGAUAUUAGACACAAUCCGACAGCGGGAUAGUUAAGAAGGCACAUGAGGAUCACCCAUGUUGAGU” was tested, and the “apparent Kd” value [2, 7] was 44.2 nM and the “apparent Kd” value [2, 8] was 81.2 nM.
“ACUCAGUCAGGAUAUAGAGCCGCACGAGAUCGUGACUCGAUCUAGAAGGGACAUGAGGAUCACCCAUGUUAAGA” was tested, and the “apparent Kd” value [2, 7] was 12.7 nM and the “apparent Kd” value [2, 8] was 20.8 nM.
With “UAGACCGAAGGAUAUACAUGAGGAUCACCCAUGUCAAGGACAUACCCACGAAAGGCACGUAGAAGGUCGGCAUA” the “apparent Kd” value [2, 7] was 18.2 nM and the “apparent Kd” value [2, 8] was 33.1 nM.
With “UCAAAAUGAUAGAAGGAGGCAAUACUCGCACCUAACAUGAGGAUCACCCAUGUCUGCAGGUUGACCUAGGAUAUAUGCAGUGGA” the “apparent Kd” value [2, 9] was 14.6 nM and the “apparent Kd” value [2, 10] was 9.35 nM.
With “AAUAUAGCAGGAUAUACAGAACACCAAUAGACUUCGUUUAGACAUGAGGAUCACCCAUGUAGAAGGGCUCAGAC” the “apparent Kd” value [2, 7] was 9.85 nM and the “apparent Kd” value [2, 8] was 9.18 nM.
For “CCCUCGUCAACGGCCGCCACUGUGAUUCACUAAGAUAAUAUUGCACAUGAGGAUCACCCAUGUCUCAGGACCGGGUUGGUGUGUC”, the “apparent Kd” value [2, 11] was 105 nM and the “apparent Kd” value [2, 12] was 65.9 nM.
In the case of “GCAAGGGUGCGAGGAUAUAUUAGAGUCUCUGGAAUAGAAGGCGCAAACAGUGUACAUGAGGAUCACCCAUGUGUAUAUACUGCU”, the “apparent Kd” value [2, 7] is reported as 11 nM and the “apparent Kd” value [2, 8] is reported as 10.2 nM.
“GAGGCUCAUAUGUAGGAUAUUCAAGGAGCUACAUGAGGAUCACCCAUGUUCGGACGCCAAUUUUUGAAGAAGGACAAGACAGUGUU” was tested, and the “apparent Kd” value [2, 9] was 54.6 nM and the “apparent Kd” value [2, 10] was 16.2 nM.
“CCGUUCGCCGAGAAGGGACAGGACUUAAUAGCGUCAGGAUAUCGCGGACCGUGAUUCUAUGACAUGAGGAUCACCCAUGUGCUU” was tested, and the “apparent Kd” value [2, 7] was 34.7 nM and the “apparent Kd” value [2, 8] was 11.7 nM.
“GUAUUACGGACGGCCGCCACUGUGGGACAUGAGGAUCACCCAUGUGGCGCUACUUACAAGUGCGACAGGACCGGGUCAUGGUUUG” was tested, and the “apparent Kd” value [2, 11] was 811 nM and the “apparent Kd” value [2, 12] was 301 nM.
“UCCGGACGUUCGGCCGCCACUAAUUUACAUGAGGAUCACCCAUGUGCCAGUGGUCCGCAGAGUAAUAGGACCGGGAACCUUGGCU” was tested, and the “apparent Kd” value ([2]; designed as: OFF switch for tryptophan, no ligand) was 25.9 nM and the “apparent Kd” value ([2]; ligand present: tryptophan, designed as: OFF switch for tryptophan) was 29.2 nM.
For “CGGCCACAUGAGGAUCACCCAUGUAGUUCGUCUAAAGGAUAUCCAGGUGGGUGACUCCAAGGAGAAGGUUAGGACG”, the “apparent Kd” value [2, 9] was 54.7 nM and the “apparent Kd” value [2, 10] was 39.3 nM.
In the case of “GCGCUAUUUAUUGAUACCAGAUACAGGAAUCACAUGAGGAUCACCCAUGUGGAAUGAAGGAUCCCUUGGCAGCAAUAGUCAAAAU”, the “apparent Kd” value [2, 3] is reported as 17.8 nM and the “apparent Kd” value [2, 4] is reported as 10.8 nM.
“AUCGGCAGAAAAGAUACCAGAGUAAUACACAACAUGAGGAUCACCCAUGUACGGACAAUCCUCCCUUGGCAGCUUGUAACAGUAU” was tested, and the “apparent Kd” value [2, 3] was 47.8 nM and the “apparent Kd” value [2, 4] was 26.9 nM.
With “UGCACCGCAGGAUAUACAAUGGAGGACGUUGUGAAUCAUAGACAUGAGGAUCACCCAUGUAGAAGGGCGUAUAA” the “apparent Kd” value [2, 7] was 34 nM and the “apparent Kd” value [2, 8] was 78.5 nM.
